Converted amounts (≈) assume the structure as drawn.
Legend:
A549 = experiment: Cytotoxicity against human A549 cells by MTT assay; type: functional, cell-based
Method in brief: (§1)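 MTT assay on ATCC lines: A549 (CCL-185, alveolar adenocarcinoma), HeLa (CCL-2, cervical), MDA-MB-231 (HTB-26) and MCF7 (HTB-22, breast adenocarcinoma). IC50 calculated from absorbance dose–response curves. Values are the average of two independent experiments.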

MCF7 = experiment: Cytotoxicity against human MCF7 cells by MTT assay; type: functional, cell-based; method in brief: as §1
MDA-MB-231 = experiment: Cytotoxicity against human MDA-MB-231 cells by MTT assay; type: functional, cell-based; method in brief: as §1
HeLa = experiment: Cytotoxicity against human HeLa cells by MTT assay; type: functional, cell-based; method in brief: as §1
Staphylococcus aureus [1] = experiment: Antibacterial activity against Staphylococcus aureus MTCC 96 after 24 hrs by well diffusion method; type: functional; details: MTCC 96, 24 h
Method in brief: (§2)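 MTCC strains spread on Mueller-Hinton agar plates with 0.1 mL of suspension at 1.5 × 10^8 CFU/mL (0.5 McFarland). Neomycin served as the antibacterial control, fluconazole and miconazole as antifungal controls, and DMSO as the negative control. Plates incubated 24 h at 30 °C. MIC was taken as the lowest amount giving an inhibition zone. Duplicates, mean reported.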

Bacillus subtilis = experiment: Antibacterial activity against Bacillus subtilis MTCC 121 after 24 hrs by well diffusion method; type: functional; details: MTCC 121, 24 h; method in brief: as §2
Micrococcus luteus = experiment: Antibacterial activity against Micrococcus luteus MTCC 2470 after 24 hrs by well diffusion method; type: functional; details: MTCC 2470, 24 h; method in brief: as §2
Pichia sporocuriosa = experiment: Antifungal activity against Issatchenkia hanoiensis MTCC 4755 after 24 hrs by well diffusion method; type: functional; details: MTCC 4755, 24 h; method in brief: as §2
Pichia kudriavzevii = experiment: Antifungal activity against Issatchenkia orientalis MTCC 3020 after 24 hrs by well diffusion method; type: functional; details: MTCC 3020, 24 h; method in brief: as §2
[Candida] aaseri = Antifungal activity against Candida aaseri MTCC 1962 after 24 hrs by well diffusion method; type: functional; details: Yamadazyma aaseri, MTCC 1962, 24 h; method in brief: as §2
Nakaseomyces glabratus = experiment: Antifungal activity against Candida glabrata MTCC 3019 after 24 hrs by well diffusion method; type: functional; details: MTCC 3019, 24 h; method in brief: as §2
Candida parapsilosis = experiment: Antifungal activity against Candida parapsilosis MTCC 1744 after 24 hrs by well diffusion method; type: functional; details: Lodderomyces parapsilosis, MTCC 1744, 24 h; method in brief: as §2
Candida albicans [2] = experiment: Antifungal activity against Candida albicans MTCC 7315 after 24 hrs by well diffusion method; type: functional; details: MTCC 7315, 24 h
Method in brief: (§3)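 Agar well diffusion on Mueller-Hinton agar seeded with 0.1 mL of suspension at 1.5 × 10^8 CFU/mL (0.5 McFarland). Fluconazole and miconazole served as positive controls, DMSO as negative control. Plates incubated 24 h at 30 °C. MIC taken as the lowest amount giving an inhibition zone; duplicates, mean reported.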

Candida albicans [3] = experiment: Antifungal activity against Candida albicans MTCC 4748 after 24 hrs by well diffusion method; type: functional; details: MTCC 4748, 24 h; method in brief: as §3
Candida albicans [4] = experiment: Antifungal activity against Candida albicans MTCC 3018 after 24 hrs by well diffusion method; type: functional; details: MTCC 3018, 24 h; method in brief: as §3
Candida albicans [5] = experiment: Antifungal activity against Candida albicans MTCC 3958 after 24 hrs by well diffusion method; type: functional; details: MTCC 3958, 24 h; method in brief: as §3
Candida albicans [6] = experiment: Antifungal activity against Candida albicans MTCC 3017 after 24 hrs by well diffusion method; type: functional; details: MTCC 3017, 24 h; method in brief: as §3
Candida albicans [7] = experiment: Antifungal activity against Candida albicans MTCC 1637 after 24 hrs by well diffusion method; type: functional; details: MTCC 1637, 24 h; method in brief: as §3
Candida albicans [8] = experiment: Antifungal activity against Candida albicans MTCC 854 after 24 hrs by well diffusion method; type: functional; details: MTCC 854, 24 h; method in brief: as §3
Candida albicans [9] = experiment: Antifungal activity against Candida albicans MTCC 183 after 24 hrs by well diffusion method; type: functional; details: MTCC 183, 24 h; method in brief: as §3
Raoultella planticola = experiment: Antibacterial activity against Klebsiella planticola MTCC 530 after 24 hrs by well diffusion method; type: functional; details: MTCC 530, 24 h; method in brief: as §2
Pseudomonas aeruginosa = experiment: Antibacterial activity against Pseudomonas aeruginosa MTCC 2453 after 24 hrs by well diffusion method; type: functional; details: MTCC 2453, 24 h; method in brief: as §2
Escherichia coli = experiment: Antibacterial activity against Escherichia coli MTCC 739 after 24 hrs by well diffusion method; type: functional; details: MTCC 739, 24 h; method in brief: as §2
Staphylococcus aureus [10] = experiment: Antibacterial activity against Staphylococcus aureus MLS16 MTCC 2940 after 24 hrs by well diffusion method; type: functional; details: MLS16 MTCC 2940, 24 h; method in brief: as §2
[11] = Homo sapiens, A549, read-out: IC50
[12] = Homo sapiens, MCF7, read-out: IC50
[13] = Homo sapiens, MDA-MB-231, read-out: IC50
[14] = Homo sapiens, HeLa, read-out: IC50

CCCCCCCCCC(O)CNC(C)=O (stereo not drawn)
IC50 (A549; a549): Not Active
IC50 (MCF7; mcf7): Not Active
IC50 (MDA-MB-231; mda-mb-231): Not Active
IC50 (HeLa; hela): Not Active

CCCCCCCCCC(O)CN (stereo not drawn)
MIC (Staphylococcus aureus [1]): 18.8 mg/L (≈ 100 µM)
MIC (Bacillus subtilis): 18.8 mg/L (≈ 100 µM)
MIC (Micrococcus luteus): 18.8 mg/L (≈ 100 µM)
IC50 (A549; [11]): 6.78 µM
IC50 (MCF7; [12]): 3.88 µM
IC50 (MDA-MB-231; [13]): 4.02 µM
IC50 (HeLa; [14]): 4.36 µM
MIC (Pichia sporocuriosa): 18.8 mg/L (≈ 100 µM)
MIC (Pichia kudriavzevii): 18.8 mg/L (≈ 100 µM)
MIC ([Candida] aaseri): 18.8 mg/L (≈ 100 µM)
MIC (Nakaseomyces glabratus): 18.8 mg/L (≈ 100 µM)
MIC (Candida parapsilosis): 18.8 mg/L (≈ 100 µM)
MIC (Candida albicans [2]): 18.8 mg/L (≈ 100 µM)
MIC (Candida albicans [3]): 18.8 mg/L (≈ 100 µM)
MIC (Candida albicans [4]): 18.8 mg/L (≈ 100 µM)
MIC (Candida albicans [5]): 18.8 mg/L (≈ 100 µM)
MIC (Candida albicans [6]): 18.8 mg/L (≈ 100 µM)
MIC (Candida albicans [7]): 18.8 mg/L (≈ 100 µM)
MIC (Candida albicans [8]): 18.8 mg/L (≈ 100 µM)
MIC (Candida albicans [9]): 18.8 mg/L (≈ 100 µM)
MIC (Raoultella planticola): 18.8 mg/L (≈ 100 µM)
MIC (Pseudomonas aeruginosa): 18.8 mg/L (≈ 100 µM)
MIC (Escherichia coli): 18.8 mg/L (≈ 100 µM)
MIC (Staphylococcus aureus [10]): 18.8 mg/L (≈ 100 µM)

COC(=O)CCCCCCCCC(O)CN (stereo not drawn)
IC50 (A549; [11]): 7.89 µM
IC50 (MCF7; [12]): 10.2 µM
IC50 (MDA-MB-231; [13]): 29.8 µM
IC50 (HeLa; [14]): 3.59 µM

NCC(O)CCCCCCCCC(=O)O (stereo not drawn)
IC50 (A549; a549): Not Active
IC50 (MCF7; mcf7): Not Active
IC50 (MDA-MB-231; mda-mb-231): Not Active
IC50 (HeLa; hela): Not Active

NCC(O)CCCCCCCCCO (stereo not drawn)
IC50 (A549; [11]): 16.2 µM
IC50 (MCF7; mcf7): Not Active
IC50 (MDA-MB-231; mda-mb-231): Not Active
IC50 (HeLa; [14]): 8.79 µM

COc1cccc2c1C(=O)c1c(O)c3c(c(O)c1C2=O)C[C@@](O)(C(=O)CO)C[C@@H]3O[C@H]1C[C@H](N)[C@H](O)[C@H](C)O1 [DOXORUBICIN]
IC50 (MCF7; [12]): 1.05 µM
IC50 (MDA-MB-231; [13]): 0.5 µM

OC(Cn1cncn1)(Cn1cncn1)c1ccc(F)cc1F [FLUCONAZOLE]
MIC (Pichia sporocuriosa): 75 mg/L (≈ 245 µM)
MIC (Pichia kudriavzevii): 150 mg/L (≈ 490 µM)
MIC ([Candida] aaseri): 37.5 mg/L (≈ 122 µM)
MIC (Nakaseomyces glabratus): 75 mg/L (≈ 245 µM)
MIC (Candida parapsilosis): 18.8 mg/L (≈ 61.2 µM)
MIC (Candida albicans [2]): 37.5 mg/L (≈ 122 µM)
MIC (Candida albicans [3]): 37.5 mg/L (≈ 122 µM)
MIC (Candida albicans [4]): 37.5 mg/L (≈ 122 µM)
MIC (Candida albicans [5]): 75 mg/L (≈ 245 µM)
MIC (Candida albicans [6]): 75 mg/L (≈ 245 µM)
MIC (Candida albicans [7]): 75 mg/L (≈ 245 µM)
MIC (Candida albicans [8]): 37.5 mg/L (≈ 122 µM)
MIC (Candida albicans [9]): 37.5 mg/L (≈ 122 µM)

Clc1ccc(COC(Cn2ccnc2)c2ccc(Cl)cc2Cl)c(Cl)c1 (stereo not drawn) [MICONAZOLE]
MIC (Pichia sporocuriosa): 9.37 mg/L (≈ 22.5 µM)
MIC (Pichia kudriavzevii): 9.37 mg/L (≈ 22.5 µM)
MIC ([Candida] aaseri): 9.37 mg/L (≈ 22.5 µM)
MIC (Nakaseomyces glabratus): 9.37 mg/L (≈ 22.5 µM)
MIC (Candida parapsilosis): 9.37 mg/L (≈ 22.5 µM)
MIC (Candida albicans [2]): 9.37 mg/L (≈ 22.5 µM)
MIC (Candida albicans [3]): 9.37 mg/L (≈ 22.5 µM)
MIC (Candida albicans [4]): 9.37 mg/L (≈ 22.5 µM)
MIC (Candida albicans [5]): 9.37 mg/L (≈ 22.5 µM)
MIC (Candida albicans [6]): 9.37 mg/L (≈ 22.5 µM)
MIC (Candida albicans [7]): 9.37 mg/L (≈ 22.5 µM)
MIC (Candida albicans [8]): 9.37 mg/L (≈ 22.5 µM)
MIC (Candida albicans [9]): 9.37 mg/L (≈ 22.5 µM)

Source: ChEMBL document CHEMBL2417414, “Total synthesis and biological evaluation of clavaminol-G and its analogs” (Eur J Med Chem, 2013)
